# Assay results from ChEMBL document CHEMBL4017460, “A Tobramycin Vector Enhances Synergy and Efficacy of Efflux Pump Inhibitors against Multidrug-Resistant Gram-Negative Bacteria” (J Med Chem, 2017).
# Activity calls are given as the source filed them. The rule behind the calls is not given here.
# Experiments:
# Klebsiella pneumoniae [1] = assay: Inhibition of RND efflux pump in Klebsiella pneumoniae isolate 116381 assessed as potentiation of minocycline-induced antibacterial activity by measuring fold reduction in minocycline MIC at 8 ug/ml after 18 to 24 hrs by microbroth dilution assay
# In short: (§1)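 Absolute minocycline MIC taken from checkerboard broth dilution with a fixed 8 μg/mL adjuvant. Inoculum was a 0.5 McFarland saline suspension diluted 1:50 in MHB, incubated 37 °C for 18 h. MIC is the lowest concentration with no growth.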
# [2] = system: Pseudomonas aeruginosa PAO1; assay: Inhibition of RND efflux pump in Pseudomonas aeruginosa PAO1 assessed as potentiation of tigecycline-induced antibacterial activity by measuring fold reduction in tigecycline MIC at 8 ug/ml after 18 to 24 hrs by microbroth dilution assay relative to tigecycline alone
# In short: (§2)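 Checkerboard broth microdilution: antibiotic 2-fold diluted along one axis, adjuvant 2-fold diluted along the other. Overnight culture standardized to 0.5 McFarland in saline, diluted 1:50 in MHB, added to wells, 37 °C for 18 h. MIC is the lowest concentration with no growth. FIC = MIC in combination / MIC alone; FICI = sum of the two FICs; FICI ≤0.5 is synergy.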
# Pseudomonas aeruginosa [3] = assay: Inhibition of RND efflux pump in Pseudomonas aeruginosa isolate 100036 assessed as potentiation of minocycline-induced antibacterial activity by measuring minocycline MIC at 8 ug/ml after 18 to 24 hrs by microbroth dilution assay (reference value: 64 ug/ml); in short: as §2
# Pseudomonas aeruginosa [4] = assay: Antibacterial activity against Pseudomonas aeruginosa isolate 101885 after 18 to 24 hrs by microbroth dilution assay; format: functional; in short: as §2
# Pseudomonas aeruginosa [5] = assay: Inhibition of RND efflux pump in Pseudomonas aeruginosa isolate 101885 assessed as potentiation of minocycline-induced antibacterial activity by measuring minocycline MIC at 8 ug/ml after 18 to 24 hrs by microbroth dilution assay (reference value: 16 to 32 ug/ml); in short: as §1
# Pseudomonas aeruginosa [6] = assay: Antibacterial activity against Pseudomonas aeruginosa isolate P259-96918 after 18 to 24 hrs by microbroth dilution assay; format: functional
# In short: (§3)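 Checkerboard in MHB: antibiotic 2-fold diluted along one axis, test agent 2-fold diluted along the other. Overnight culture standardized to 0.5 McFarland in saline, diluted 1:50 in MHB, added to wells, incubated 37 °C for 18 h. MIC is the lowest concentration with no growth. FIC = MIC in combination / MIC alone; FIC index = sum of both FICs.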
# Pseudomonas aeruginosa [7] = assay: Inhibition of RND efflux pump in Pseudomonas aeruginosa isolate P259-96918 assessed as potentiation of minocycline-induced antibacterial activity at 8 ug/ml after 18 to 24 hrs by checker board assay; in short: as §3
# Pseudomonas aeruginosa [8] = assay: Antibacterial activity against Pseudomonas aeruginosa isolate P262-101856 after 18 to 24 hrs by microbroth dilution assay; format: functional; in short: as §2
# Pseudomonas aeruginosa [9] = assay: Inhibition of RND efflux pump in colistin-resistant Pseudomonas aeruginosa isolate 101243 assessed as potentiation of minocycline-induced antibacterial activity at 8 ug/ml after 18 to 24 hrs by checker board assay; in short: as §2
# Pseudomonas aeruginosa [10] = assay: Inhibition of RND efflux pump in Pseudomonas aeruginosa isolate 100036 assessed as potentiation of minocycline-induced antibacterial activity by measuring fold reduction in minocycline MIC at 8 ug/ml after 18 to 24 hrs by microbroth dilution assay; in short: as §2
# Pseudomonas aeruginosa [11] = assay: Inhibition of RND efflux pump in Pseudomonas aeruginosa isolate 101885 assessed as potentiation of minocycline-induced antibacterial activity by measuring fold reduction in minocycline MIC at 8 ug/ml after 18 to 24 hrs by microbroth dilution assay; in short: as §2
# Pseudomonas aeruginosa [12] = assay: Inhibition of RND efflux pump in Pseudomonas aeruginosa isolate P262-101856 assessed as potentiation of minocycline-induced antibacterial activity by measuring fold reduction in minocycline MIC at 8 ug/ml after 18 to 24 hrs by microbroth dilution assay; in short: as §2
# Pseudomonas aeruginosa [13] = assay: Inhibition of RND efflux pump in Pseudomonas aeruginosa isolate P262-104354 assessed as potentiation of minocycline-induced antibacterial activity by measuring fold reduction in minocycline MIC at 8 ug/ml after 18 to 24 hrs by microbroth dilution assay; in short: as §2
# Pseudomonas aeruginosa [14] = assay: Inhibition of RND efflux pump in colistin-resistant Pseudomonas aeruginosa isolate 101243 assessed as potentiation of minocycline-induced antibacterial activity by measuring fold reduction in minocycline MIC at 8 ug/ml after 18 to 24 hrs by microbroth dilution assay; in short: as §2
# Enterobacter cloacae = assay: Inhibition of RND efflux pump in Enterobacter cloacae isolate 117029 assessed as potentiation of minocycline-induced antibacterial activity by measuring minocycline MIC at 8 ug/ml after 18 to 24 hrs by microbroth dilution assay (reference value: 128 to 256 ug/ml); in short: as §1
# Klebsiella pneumoniae [15] = assay: Inhibition of RND efflux pump in Klebsiella pneumoniae isolate 116381 assessed as potentiation of minocycline-induced antibacterial activity at 8 ug/ml after 18 to 24 hrs by microbroth dilution assay; in short: as §3
# Klebsiella pneumoniae [16] = assay: Antibacterial activity against Klebsiella pneumoniae isolate 116381 after 18 to 24 hrs by microbroth dilution assay; format: functional; in short: as §3
# Pseudomonas aeruginosa [17] = assay: Induction of outer membrane permeabilization in Pseudomonas aeruginosa PAO1 assessed as increase in NPN uptake up to 100 secs by fluorescence assay; format: functional
# In short: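 Outer membrane permeabilization in PAO1 cells, read as accumulation of 1-N-phenylnaphthylamine (NPN) by fluorescence over a range of compound concentrations. Triton X-100 (1%) and EDTA (10 mM) served as positive controls.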
# [18] = system: Pseudomonas aeruginosa PAO1; assay: Inhibition of RND efflux pump in Pseudomonas aeruginosa PAO1 assessed as potentiation of novobiocin-induced antibacterial activity […] by microbroth dilution assay
# [19] = system: Pseudomonas aeruginosa PAO1; assay: Inhibition of RND efflux pump in Pseudomonas aeruginosa PAO1 assessed as potentiation of trimethoprim-induced antibacterial activity […] by microbroth dilution assay
# [20] = system: Pseudomonas aeruginosa PAO1; assay: Inhibition of RND efflux pump in Pseudomonas aeruginosa PAO1 assessed as potentiation of vancomycin-induced antibacterial activity […] by microbroth dilution assay
# Pseudomonas aeruginosa [21] = assay: Potentiation of rifampicin-induced antibacterial activity against Pseudomonas aeruginosa PAO1 […] by microbroth dilution assay; format: functional
# Pseudomonas aeruginosa [22] = assay: Reduction in flagellum-dependant motility in Pseudomonas aeruginosa PAO1 at sub MIC after 20 hrs in presence of minocycline by swimming motility test; format: functional
# Pseudomonas aeruginosa [23] = assay: Potentiation of minocycline-induced antibacterial activity against mexAB-oprM deficient Pseudomonas aeruginosa PAO200 after 18 to 24 hrs by microbroth dilution assay; format: functional
# Pseudomonas aeruginosa [24] = assay: Potentiation of minocycline-induced antibacterial activity against mexAB-oprM/mexCD-oprJ/mexEF-oprN/mexXY/mexJK/opmH deficient Pseudomonas aeruginosa PAO750 after 18 to 24 hrs by microbroth dilution assay; format: functional
# [25] = system: Pseudomonas aeruginosa PAO1; assay: Inhibition of RND efflux pump in Pseudomonas aeruginosa PAO1 assessed as increase in tetracycline uptake measured at 1 min interval for 30 mins by fluorescence assay
# In short: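 Tetracycline uptake assay in P. aeruginosa PAO1: enhancement of tetracycline fluorescence as it enters cells, monitored with compound present at several concentrations.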
# [26] = system: Pseudomonas aeruginosa PAO1; assay: Inhibition of RND efflux pump in Pseudomonas aeruginosa PAO1 assessed as potentiation of tobramycin-induced antibacterial activity after 18 to 24 hrs by checker board assay; in short: as §3
SMILES,fold change (FC) (Klebsiella pneumoniae [1]),fold change (FC) [2],MIC (Pseudomonas aeruginosa [3]),MIC (Pseudomonas aeruginosa [4]),MIC (Pseudomonas aeruginosa [5]),MIC (Pseudomonas aeruginosa [6]),fractional inhibitory concentration index (FICI) (Pseudomonas aeruginosa [7]),MIC (Pseudomonas aeruginosa [8]),fractional inhibitory concentration index (FICI) (Pseudomonas aeruginosa [9]),fold change (FC) (Pseudomonas aeruginosa [10]),fold change (FC) (Pseudomonas aeruginosa [11]),fold change (FC) (Pseudomonas aeruginosa [12]),fold change (FC) (Pseudomonas aeruginosa [13]),fold change (FC) (Pseudomonas aeruginosa [14]),MIC (Enterobacter cloacae),fractional inhibitory concentration index (FICI) (Klebsiella pneumoniae [15]),MIC (Klebsiella pneumoniae [16]),Activity (Pseudomonas aeruginosa [17]),fractional inhibitory concentration index (FICI) [18],fractional inhibitory concentration index (FICI) [19],also measured
Cl.Cl.Cl.Cl.Cl.Cl.Cl.NC[C@H]1O[C@H](O[C@H]2[C@H](OCCCCCCCCCCCCN3CCN(Cc4cccc5ccccc45)CC3)[C@@H](O[C@H]3O[C@H](CO)[C@@H](O)[C@H](N)[C@H]3O)[C@H](N)C[C@@H]2N)[C@H](N)C[C@@H]1O,4 to 256,8 to 64,0.5 µg/mL,256 µg/mL,0.5 µg/mL,> 1020 µg/mL,0.02,64 µg/mL,0.28,8 to 256,8 to 256,8 to 256,8 to 256,8 to 256,8 µg/mL,0.13 to 0.38,> 32 µg/mL,Dose-dependent effect,< 0.1,< 0.1,fractional inhibitory concentration index (FICI) [20]: < 0.15; fractional inhibitory concentration index (FICI) (Pseudomonas aeruginosa [21]): <0.05; Activity (Pseudomonas aeruginosa [22]): Active; Activity (Pseudomonas aeruginosa [23]): inactive; Activity (Pseudomonas aeruginosa [24]): inactive; inhibition [25]: Dose-dependent effect; fractional inhibitory concentration index (FICI) [26]: > 1.5
NC[C@H]1C[C@H](C(=O)N[C@H](CCc2ccccc2)C(=O)Nc2ccc3ccccc3c2)N(CCCCCCCCCCCCO[C@@H]2[C@@H](O[C@H]3O[C@H](CO)[C@@H](O)[C@H](N)[C@H]3O)[C@H](N)C[C@H](N)[C@H]2O[C@H]2O[C@H](CN)[C@@H](O)C[C@H]2N)C1,4 to 256,8 to 64,< 0.25 µg/mL,16 µg/mL,< 0.125 µg/mL,64 µg/mL,0.03,32 µg/mL,0.19,8 to 256,8 to 256,8 to 256,8 to 256,8 to 256,1 µg/mL,0.03 to 0.16,> 32 µg/mL,Dose-dependent effect,< 0.1,< 0.1,fractional inhibitory concentration index (FICI) [20]: < 0.15; fractional inhibitory concentration index (FICI) (Pseudomonas aeruginosa [21]): <0.05; Activity (Pseudomonas aeruginosa [22]): Active; Activity (Pseudomonas aeruginosa [23]): inactive; Activity (Pseudomonas aeruginosa [24]): inactive; inhibition [25]: Dose-dependent effect; fractional inhibitory concentration index (FICI) [26]: > 1.5
Cl.Cl.Cl.Cl.Cl.Cl.NC[C@H]1O[C@H](O[C@H]2[C@H](OCCCCCCCCCCCCN3CC[C@@H](c4ccc(F)cc4)[C@H](COc4ccc5c(c4)OCO5)C3)[C@@H](O[C@H]3O[C@H](CO)[C@@H](O)[C@H](N)[C@H]3O)[C@H](N)C[C@@H]2N)[C@H](N)C[C@@H]1O,4 to 256,8 to 64,< 0.25 µg/mL,32 µg/mL,1 µg/mL,> 512 µg/mL,0.02,32 µg/mL,0.38,8 to 256,8 to 256,8 to 256,8 to 256,8 to 256,4 µg/mL,0.25 to 0.38,> 32 µg/mL,Dose-dependent effect,< 0.1,< 0.1,fractional inhibitory concentration index (FICI) [20]: < 0.15; fractional inhibitory concentration index (FICI) (Pseudomonas aeruginosa [21]): <0.05; Activity (Pseudomonas aeruginosa [22]): Active; Activity (Pseudomonas aeruginosa [23]): inactive; Activity (Pseudomonas aeruginosa [24]): inactive; inhibition [25]: Dose-dependent effect; fractional inhibitory concentration index (FICI) [26]: > 1.5
